# Measurements as given in PubChem BioAssay.
# The source made the active and inactive calls.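 How the source made its calls, unless noted: active means a full or partial loss of lipid-probe fluorescence in the fish gall bladder, intestine or both, judged by eye; inactive means no fluorescence loss, or compound toxic to the fish.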
# Columns and labels:
# [1] = inhibitors of TNFa-induced NFkB p65 translocation, primary screen, imaging, HUVEC, MLSMR starter and 10KST1 sets (AID 438;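 active means inhibition above 20% together with a positive visual image hit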;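 further: compound added about 3h40 before a 20 min TNFalpha stimulation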;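 on inhibition: signal is the nuclear over cytoplasmic p65 intensity ratio per well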); settings: HUVEC TNFa-induced p65 nuclear translocation; cell count: measured here: nuclei count (cytotoxicity indicator), at 2.08 µM; inhibition: at 2 µM, stronger effect = higher value, 0% TNFa-plus-vehicle, 100% no-TNFa wells
# [2] = reduction of polyQ htt aggregates in cells – imaging, exon1htt(103Q)mCFP cells, high-content imaging, primary screen (AID 483;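 active means visual image review flags a hit and inhibition of aggregation exceeds 20%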;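 further: compound exposure lasted 3 days before fixation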;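 on nuclei count: percent of the per-plate median nuclei count of sample wells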); settings: exon1htt(103Q)mCFP cell line, aggregate imaging, at 2 µM; inhibition of aggregation: stronger effect = higher value; nuclei count: measured here: cell count, toxicity
# [3] = endothelial E-selectin expression blockers – imaging, HUVEC, immunofluorescence, MLSMR starter and 10KST1 sets, primary screen (AID 487;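 active means visually confirmed hit in the image check and inhibition above 20%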;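 on inhibition: signal is fraction of cell area covered by stained E-selectin grains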;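 on nuclei count: 100% = median nuclei count of all wells on the same plate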); settings: HUVEC TNFalpha-induced E-selectin immunofluorescence imaging, at 2 µM; inhibition: stronger effect = higher value; nuclei count: measured here: cell number, toxicity
# [4] = biological target: Voltage-gated potassium channel subunit beta-2 (Rattus norvegicus) (UniProt P62483); assay: inhibitors of rat Kvbeta2 reductase activity – biochemical, NADPH fluorescence, primary screen (AID 622;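 active means fluorescence slope higher than the sample average by over 3 SD, cut at about -0.22 in these data, passing the limit was not always enough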;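 further: slope of raw intensity against log time taken from 70 to 1610 s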); settings: recombinant KvBeta, 4-cyanobenzaldehyde reduction, at 10 µM, stronger effect = higher value
# [5] = biological target: Voltage-gated potassium channel subunit beta-2 (Rattus norvegicus) (UniProt P62483); assay: enhancers of rat Kvbeta2 NADPH turnover – biochemical, NADPH fluorescence, primary screen (AID 623;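 active means NADPH fluorescence slope more negative than the mean of all samples by about 3 SD, 99.7% confidence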;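 further: fluorescence intensity change per second fitted from 20 to 320 s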); settings: Recombinant KvBeta, NADPH fluorescence decrease slope, 10 min; at 10 µM; stronger effect = lower value
# [6] = biological target: Alpha-2C adrenergic receptor (Homo sapiens) (UniProt P18825); assay: compounds altering alpha2C-coupled GIRK flux – cell-based, HEK293 alpha2C/GIRK1/2, thallium flux, primary screen (AID 624;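 active means fluorescence slope after compound addition differing from the mean of all screened samples at 99.7% confidence, in either direction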;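 further: slope of fluorescence ratio to pre-addition baseline per second over 15 to 24 s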); settings: thallium flux BTC fluorescence, at 10 µM, actives lie on both sides
# [7] = inhibitors of larval lipid processing in zebrafish, primary screen, whole organism, PED6 fluorescence, gall bladder and intestine (AID 686); settings: Zebrafish larvae PED6 lipid processing, fluorescence scoring; screened at 20 µM (by protocol);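 further: larvae 5 to 7 days old with five fish per well; signal comes from phospholipase A2 cleavage of quenched PED6 carried via bile; overnight exposure to compound and PED6 before scoring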
# How it was run: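 Test system – live zebrafish larvae aged 5-7 days, whole organism · Buffer or medium – E3 fish medium · Reagent – quenched phospholipase substrate PED6, 100 nM final, ingested by larvae · Doses – 20 µM single dose · Incubation – overnight compound and PED6 incubation · Technique – visual fluorescence microscopy scoring of gall bladder, gut · Read-out basis – visual per-well fluorescence inhibition score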
# [8] = blockers of RIG-like receptor reporter activation – cell-based, Sendai virus stimulus, luciferase, 10K MLSCN set, TLR/RLR signaling modifier project, primary screen (AID 602276;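 active means inhibition at or above 50% at 10 µM; inactive means inhibition below 50%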;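 further: firefly luciferase from ISG56 promoter only with Renilla not read in this screen; 0% = Sendai virus plus DMSO and 100% = medium plus DMSO without virus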); settings: HEK293 RL24 IRF3 luciferase reporter, at 10 µM, stronger effect = higher value
# [9] = TLR3 IRF3 reporter activation blockers – cell-based, poly I:C stimulus, luciferase, 10K MLSCN set, primary screen (AID 602277;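 active means inhibition of the reporter signal at or above 50%; inactive means inhibition below 50%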); settings: HEK293-TLR3 RL24 IRF3 luciferase reporter, at 10 µM, stronger effect = higher value
# Sequence of Alpha-2C adrenergic receptor (Homo sapiens) (P18825 whole entry, looked up): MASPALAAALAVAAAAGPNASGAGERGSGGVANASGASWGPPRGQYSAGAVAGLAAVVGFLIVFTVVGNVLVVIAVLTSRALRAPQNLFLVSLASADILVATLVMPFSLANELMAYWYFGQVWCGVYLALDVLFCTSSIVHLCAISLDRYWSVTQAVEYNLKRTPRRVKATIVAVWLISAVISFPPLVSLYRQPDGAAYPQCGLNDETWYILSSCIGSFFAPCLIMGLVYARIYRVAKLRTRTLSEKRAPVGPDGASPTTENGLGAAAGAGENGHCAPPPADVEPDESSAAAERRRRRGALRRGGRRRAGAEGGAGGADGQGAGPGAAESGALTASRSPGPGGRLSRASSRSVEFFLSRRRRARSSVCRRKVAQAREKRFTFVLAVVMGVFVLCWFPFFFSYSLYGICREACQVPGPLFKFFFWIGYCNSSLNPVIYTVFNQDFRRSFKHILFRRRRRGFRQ
# Sequence of Voltage-gated potassium channel subunit beta-2 (Rattus norvegicus) (P62483 whole entry, looked up): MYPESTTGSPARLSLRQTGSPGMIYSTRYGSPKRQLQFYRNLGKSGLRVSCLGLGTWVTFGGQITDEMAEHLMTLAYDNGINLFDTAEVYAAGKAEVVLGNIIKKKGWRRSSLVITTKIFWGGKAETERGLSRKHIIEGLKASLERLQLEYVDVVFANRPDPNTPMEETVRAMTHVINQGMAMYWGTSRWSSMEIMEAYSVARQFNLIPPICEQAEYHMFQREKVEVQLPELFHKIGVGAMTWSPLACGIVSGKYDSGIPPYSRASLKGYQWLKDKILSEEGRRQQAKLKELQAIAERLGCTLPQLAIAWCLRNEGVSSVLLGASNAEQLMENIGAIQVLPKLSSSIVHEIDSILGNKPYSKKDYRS
Structure (SMILES),cell count [1],inhibition [1],inhibition of aggregation [2],nuclei count [2],inhibition [3],nuclei count [3],fluorescence slope [4],NADPH fluorescence slope [5],slope [6],outcome [7],inhibition [8],inhibition [9]
O=C(CN1CCN(c2nc(-c3ccc(Cl)cc3)cs2)CC1)NCc1ccco1,638,-7.3% (inactive),9.3% (inactive),90.1%,-53.5% (inactive),108%,-0.463 (inactive),-3.9e-05 (inactive),0.00435 (inactive),inactive,-3.86% (inactive),98.3% (active)
COc1cc(S(=O)(=O)NC2CCCCC2C)ccc1Cl (centres undefined),691,4.8% (inactive),-2% (inactive),114%,-69.9% (inactive),106%,-0.411 (inactive),2.4e-05 (inactive),0.00366 (inactive),inactive,-3.61% (inactive),-3.48% (inactive)
O=C(Nc1ccccc1C(=O)O)c1cccc(NC(=O)c2ccc(Br)o2)c1,489,-9.3% (inactive),-2.4% (inactive),99.2%,-26.5% (inactive),161%,-0.441 (inactive),-4e-05 (inactive),0.00477 (inactive),inactive,6.35% (inactive),8.3% (inactive)
COC(=O)c1[nH]c2ccc(C)cc2c1NC(=O)CN1CCN(C(=O)c2ccccc2)CC1,330,-4% (inactive),3% (inactive),99.5%,-26.1% (inactive),102%,-0.306 (inactive),-3.3e-05 (inactive),0.00437 (inactive),inactive,18.9% (inactive),14.6% (inactive)
COC(=O)c1ccc(COC(=O)c2c(C)nn(Cc3ccccc3Cl)c2Cl)o1,431,-20.9% (inactive),7% (inactive),73.5%,46.3% (inactive),70.3%,-0.408 (inactive),1.7e-05 (inactive),0.00741 (inactive),inactive,17.9% (inactive),19.2% (inactive)
CCOC(=O)Cn1nnnc1CN(Cc1ccc(OC)cc1)Cc1cc2cc(C)ccc2[nH]c1=O,623,-4.9% (inactive),-27% (inactive),112%,62.8% (inactive),135%,-0.384 (inactive),6.1e-07 (inactive),0.00608 (inactive),inactive,-4.16% (inactive),-1.51% (inactive)
Cc1ccc(C(=O)Nc2c(C(=O)N3CCOCC3)cnn2-c2ccccc2)cc1,354,5.4% (inactive),-0.9% (inactive),102%,-6.5% (inactive),105%,-0.321 (inactive),-3.7e-05 (inactive),0.00471 (inactive),inactive,14% (inactive),15.4% (inactive)
COc1ccc(-c2nsc(SCC(=O)Nc3cc(C)on3)n2)cc1,245,-7% (inactive),14.4% (inactive),84.3%,50.5% (inactive),64.4%,-0.396 (inactive),-2.2e-07 (inactive),0.0058 (inactive),inactive,21.4% (inactive),17.9% (inactive)
Cn1c(=O)c2c(nc(NCCCO)n2Cc2cccc(Br)c2)n(C)c1=O,705,-1.8% (inactive),1.7% (inactive),108%,25.3% (inactive),92.8%,-0.349 (inactive),-4.6e-05 (inactive),0.00493 (inactive),inactive,14.9% (inactive),14.1% (inactive)
Cc1nonc1NC(=O)c1ccccc1Br,620,9.6% (inactive),28.1% (inactive),96.4%,52.4% (inactive),60%,-0.346 (inactive),-5.8e-05 (inactive),0.00524 (inactive),inactive,12% (inactive),22.4% (inactive)
CCn1c(SCC(=O)Nc2ccccc2N2CCCCC2)nc2c1c(=O)n(C)c(=O)n2C,490,-5.6% (inactive),19.9% (inactive),93.1%,-15.6% (inactive),89.4%,-0.338 (inactive),-6.7e-05 (inactive),0.00404 (inactive),inactive,16.1% (inactive),18.7% (inactive)
COc1cc(-c2nc(-c3ccncc3)no2)cc(OC)c1OC,491,-1.1% (inactive),-1.8% (inactive),88.9%,58.4% (inactive),50.2%,-0.341 (inactive),-3.8e-05 (inactive),0.00475 (inactive),inactive,4.77% (inactive),-3.43% (inactive)
O=C(c1ccco1)c1nnn(Cc2ccccc2)c1-c1ccccc1,346,-4.3% (inactive),4% (inactive),122%,-90% (inactive),116%,-0.347 (inactive),7.1e-06 (inactive),0.00349 (inactive),inactive,-4.9% (inactive),0.479% (inactive)
Cc1nnc(NC(=O)C2CCCO2)s1 (centres undefined),345,5.2% (inactive),-9.5% (inactive),97.4%,-105% (inactive),104%,-0.467 (inactive),-4.2e-05 (inactive),0.00593 (inactive),active; weak signal in gallbladder only,6.24% (inactive),6.47% (inactive)
O=C(CSc1nc2ccccc2c(=O)n1Cc1ccco1)NCc1ccccc1,399,-6.1% (inactive),1.9% (inactive),87.8%,-6.6% (inactive),103%,-0.439 (inactive),-4.9e-05 (inactive),0.0067 (inactive),inactive,19.4% (inactive),9.86% (inactive)
O=C(NC1CCS(=O)(=O)C1)OC1CCCCC1 (centres undefined),419,-1.2% (inactive),2% (inactive),111%,-91.7% (inactive),105%,-0.468 (inactive),-5.2e-05 (inactive),0.0056 (inactive),inactive,10.9% (inactive),3.54% (inactive)
Cc1nnc(SCC(=O)NCc2ccc3c(c2)OCO3)s1,418,3.1% (inactive),-12% (inactive),101%,-57% (inactive),106%,-0.468 (inactive),-4.3e-05 (inactive),0.00565 (inactive),inactive,5.5% (inactive),11.6% (inactive)
O=C(COC(=O)c1ccccc1C(=O)c1ccccc1)c1ccco1,327,7.4% (inactive),-2.3% (inactive),89.2%,4% (inactive),113%,-0.501 (inactive),2.4e-06 (inactive),0.00441 (inactive),inactive,-5.98% (inactive),2.21% (inactive)
O=C(/C=C/N1CCOCC1)c1ccc(-c2ccccc2)cc1,617,-4.7% (inactive),8.3% (inactive),112%,33.9% (inactive),101%,-0.398 (inactive),-4.3e-05 (inactive),0.00595 (inactive),inactive,-22.9% (inactive),-53.1% (inactive)
CSCCC(NC(=O)CCN1C(=O)c2ccccc2C1=O)C(=O)O (centres undefined),366,1.8% (inactive),-10.9% (inactive),99.7%,-76.8% (inactive),110%,-0.411 (inactive),2e-07 (inactive),0.00495 (inactive),inactive,15.7% (inactive),19.3% (inactive)
CCn1c(SCC(N)=O)nnc1-c1ccc(S(=O)(=O)N2CCN(C)CC2)cc1,736,-10.2% (inactive),-23.3% (inactive),118%,-11.3% (inactive),129%,-0.396 (inactive),-1.7e-05 (inactive),0.00446 (inactive),inactive,-10.4% (inactive),-10.4% (inactive)
O=C(c1ccc2snnc2c1)N1CCOCC1,370,6.3% (inactive),-11.2% (inactive),107%,-50.1% (inactive),117%,-0.371 (inactive),-4.9e-05 (inactive),0.00486 (inactive),inactive,10.1% (inactive),13.9% (inactive)
CCOC(=O)C1CCCN(C(=O)Cc2ccc(OC)c(OC)c2)C1 (centres undefined),705,2.6% (inactive),2.1% (inactive),100%,-124% (inactive),104%,-0.443 (inactive),-4.9e-05 (inactive),0.00479 (inactive),inactive,18.6% (inactive),17.7% (inactive)
COc1ccc(CNc2oc(-c3cccc4ccccc34)nc2C#N)cc1,570,-3.4% (inactive),8.1% (inactive),86.3%,56.8% (inactive),86.1%,-0.183 (inactive),6.8e-06 (inactive),0.00641 (inactive),inactive,4.97% (inactive),7.07% (inactive)
O=C(CCCSc1nc2ccccc2s1)NC1=NCCS1,333,-7.4% (inactive),10.8% (inactive),102%,-3.2% (inactive),102%,-0.409 (inactive),-1.5e-05 (inactive),0.00541 (inactive),inactive,36% (inactive),60.9% (active)
O=C(CN(Cc1ccc(F)cc1)C(=O)c1ccco1)NCc1ccc(F)cc1,357,6.8% (inactive),7% (inactive),90.9%,-382% (inactive),130%,-0.359 (inactive),-3.4e-05 (inactive),0.00584 (inactive),inactive,14.4% (inactive),21.2% (inactive)
COC(=O)Nc1ccc(S(=O)(=O)N2CCCCCC2)cc1,336,-2.5% (inactive),1.8% (inactive),100%,-61.6% (inactive),127%,-0.354 (inactive),1.2e-05 (inactive),0.0065 (inactive),inactive,17.1% (inactive),19.7% (inactive)
